ChEMBL document CHEMBL1136765, “1,3-dioxolane-based ligands as a novel class of alpha1-adrenoceptor antagonists” (J Med Chem, 2003)

How the values were obtained:
[1] = biological target: Alpha adrenergic receptor 1A and 1B (Rattus norvegicus) (UniProt P15823+P43140); assay: Selectivity given as ratio of pKb value against alpha1A receptor to pKb value against alpha-1B receptor in rat; assay type: functional
[2] = biological target: T1, Alpha-1B adrenergic receptor (Rattus norvegicus) (UniProt P15823); assay: Inhibition of (-)-phenylephrine-induced contraction of rat spleen (Alpha-1B adrenergic receptor ); assay type: functional, tissue-based
T1 sequence (whole entry): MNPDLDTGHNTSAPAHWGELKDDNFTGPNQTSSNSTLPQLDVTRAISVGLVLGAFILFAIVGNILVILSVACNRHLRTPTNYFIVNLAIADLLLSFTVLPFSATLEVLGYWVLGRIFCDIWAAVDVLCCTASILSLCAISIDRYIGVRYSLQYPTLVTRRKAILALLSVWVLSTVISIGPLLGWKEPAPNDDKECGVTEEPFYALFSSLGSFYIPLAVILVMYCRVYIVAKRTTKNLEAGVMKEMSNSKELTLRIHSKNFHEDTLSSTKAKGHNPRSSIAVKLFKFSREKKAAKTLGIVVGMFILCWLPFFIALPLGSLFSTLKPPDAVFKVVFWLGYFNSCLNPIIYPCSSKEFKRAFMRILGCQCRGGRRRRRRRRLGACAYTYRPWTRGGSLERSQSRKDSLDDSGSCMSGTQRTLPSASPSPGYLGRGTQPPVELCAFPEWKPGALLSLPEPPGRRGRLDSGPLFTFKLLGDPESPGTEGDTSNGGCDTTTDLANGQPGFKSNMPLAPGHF
Outline: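 Rat spleen strips in buffer containing 4 µM propranolol to block β-adrenoceptors, 1 g resting tension, 2 h equilibration. Isometric cumulative phenylephrine curves at 30 min intervals; first discarded, second control.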

[3] = Selectivity given as ratio of pKb value against Alpha-1D receptor to pKb value against Alpha-1B receptor in rat; assay type: functional
[4] = biological target: T2, Alpha-1D adrenergic receptor (Rattus norvegicus) (UniProt P23944); assay: Inhibition of (-)-noradrenaline-induced contraction of rat thoracic aorta (Alpha-1D adrenergic receptor); assay type: functional, tissue-based
T2 sequence (whole entry): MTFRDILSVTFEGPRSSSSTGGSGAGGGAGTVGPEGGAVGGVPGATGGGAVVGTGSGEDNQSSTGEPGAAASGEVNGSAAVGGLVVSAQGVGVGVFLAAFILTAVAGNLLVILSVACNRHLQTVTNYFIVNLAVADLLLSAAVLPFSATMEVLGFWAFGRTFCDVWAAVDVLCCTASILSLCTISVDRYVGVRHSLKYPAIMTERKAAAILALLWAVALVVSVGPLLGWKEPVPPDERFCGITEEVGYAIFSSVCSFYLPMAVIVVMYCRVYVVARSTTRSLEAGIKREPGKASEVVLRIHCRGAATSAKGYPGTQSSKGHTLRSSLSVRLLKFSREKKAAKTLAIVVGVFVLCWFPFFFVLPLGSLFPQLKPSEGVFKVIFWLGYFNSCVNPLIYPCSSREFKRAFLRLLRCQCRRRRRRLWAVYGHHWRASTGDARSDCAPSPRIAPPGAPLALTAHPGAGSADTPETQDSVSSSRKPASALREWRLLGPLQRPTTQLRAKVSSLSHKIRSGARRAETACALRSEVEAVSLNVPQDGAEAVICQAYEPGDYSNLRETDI
Outline: (§1)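 Endothelium-denuded rat thoracic aorta strips (denudation confirmed by no 100 µM acetylcholine relaxation after 1 µM noradrenaline) in Tyrode, 1 g tension, ≥2 h equilibration. Cumulative (-)-noradrenaline curves at 1 h intervals; third as control, antagonist 30 min before fourth.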

[5] = biological target: T3, Alpha-1A adrenergic receptor (Rattus norvegicus) (UniProt P43140); assay: Inhibition of (-)-noradrenaline-induced contraction of rat prostatic vas deferens (alpha1A receptor); assay type: functional
T3 sequence (whole entry): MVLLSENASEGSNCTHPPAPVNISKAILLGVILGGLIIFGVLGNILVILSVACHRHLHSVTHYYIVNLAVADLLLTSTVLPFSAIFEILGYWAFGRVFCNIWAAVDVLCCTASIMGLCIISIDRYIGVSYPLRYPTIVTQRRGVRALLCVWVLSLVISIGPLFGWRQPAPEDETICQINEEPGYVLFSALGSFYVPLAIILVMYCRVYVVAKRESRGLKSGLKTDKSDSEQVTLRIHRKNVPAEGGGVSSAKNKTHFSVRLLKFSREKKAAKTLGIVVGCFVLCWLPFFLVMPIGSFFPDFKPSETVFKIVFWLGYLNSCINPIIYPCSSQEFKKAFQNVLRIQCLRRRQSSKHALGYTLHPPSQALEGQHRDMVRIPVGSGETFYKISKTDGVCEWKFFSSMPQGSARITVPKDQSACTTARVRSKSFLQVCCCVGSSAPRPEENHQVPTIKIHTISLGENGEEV
Outline: (§2)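 Rat prostatic vas deferens portion equilibrated 60 min, washed every 15 min, primed twice with 10 µM noradrenaline, re-equilibrated 60 min; control noradrenaline concentration-response curve, then antagonist 30 min before repeat curve.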

[6] = biological target: Alpha adrenergic receptor 1A and 1D (Rattus norvegicus) (UniProt P23944+P43140); assay: Selectivity given as ratio of pKb value against Alpha-1D receptor to pKb value against alpha1A receptor in rat; assay type: functional
[7] = biological target: T4, Alpha-1D adrenergic receptor (Rattus norvegicus, UniProt P23944); assay: Antagonistic activity against (-)-noradrenaline-induced contraction of rat thoracic aorta (Alpha-1D adrenergic receptor); assay type: functional, tissue-based; conditions: read-out: pA2 (converted); outline: as §1
T4 sequence (P23944 whole entry): T2 sequence (whole entry)

[8] = biological target: T3, Alpha-1A adrenergic receptor (Rattus norvegicus); assay: Antagonistic activity against (-)-noradrenaline-induced contraction of rat prostatic vas deferens (Alpha-1A adrenergic receptor); assay type: functional, tissue-based; outline: as §2
[9] = biological target: T5, Alpha-1A adrenergic receptor (Rattus norvegicus, UniProt P43140); assay: Antagonistic activity against (-)-noradrenaline-induced contraction of rat prostatic vas deferens (Alpha-1A adrenergic receptor ); assay type: functional, tissue-based; conditions: read-out: pA2 (converted)
T5 sequence (P43140 whole entry): T3 sequence (whole entry)
Outline: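 Rat prostatic vas deferens segments equilibrated 60 min, washed every 15 min, primed twice with 10 µM noradrenaline, then re-equilibrated 60 min. Basal noradrenaline concentration-response curve, then repeat after 30 min antagonist equilibration.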

## COc1cccc(OC)c1OCCNCC1CO[C@@](C)(c2ccccc2)O1.O=C(O)C(=O)O (some centres undefined)
[1]
  Selectivity: 0.6
[2]
  pKb: 5.93
[3]
  Selectivity: 7
[4]
  pKb: 6.69
[5]
  pKb: 5.74
[6]
  Selectivity: 11

## COc1cccc(OC)c1OCCNCC1CO[C@](C)(c2ccccc2)O1.O=C(O)C(=O)O (some centres undefined)
[1]
  Selectivity: 2
[7]
  Kb: 129 nM
[2]
  pKb: 5.56
[3]
  Selectivity: 21
[5]
  pKb: 5.8
[6]
  Selectivity: 12

## COc1cccc(OC)c1OCCNCC1CO[C@@H](C(c2ccccc2)c2ccccc2)O1.O=C(O)C(=O)O (some centres undefined)
[1]
  Selectivity: 21
[2]
  pKb: 5.44
[3]
  Selectivity: 28
[4]
  pKb: 6.88
[5]
  pKb: 6.77
[6]
  Selectivity: 1

## COc1cccc(OC)c1OCCNCC1CO[C@H](c2ccccc2)O1.O=C(O)C(=O)O (some centres undefined)
[1]
  Selectivity: 8
[8]
  pKb: 6.61
[2]
  pKb: 5.7
[3]
  Selectivity: 6
[4]
  pKb: 6.44
[6]
  Selectivity: 0.7

## COc1ccccc1N1CCN(CCN2C(=O)CC3(CCCC3)CC2=O)CC1
[2]
  pKb: 7.48
[4]
  pKb: 8.4

## O=C(O)C(=O)O.c1ccc(OCCNCC2COC3(CCCCC3)O2)cc1 (centres undefined)
[1]
  Selectivity: 0.1
[2]
  pKb: 6.2
[3]
  Selectivity: 2
[4]
  pKb: 6.54
[5]
  pKb: 5.27
[6]
  Selectivity: 19

## O=C(O)C(=O)O.c1ccc(OCCNCC2CO[C@@H](c3ccccc3)O2)cc1 (some centres undefined)
[1]
  Selectivity: 0.4
[2]
  pKb: 6.4
[3]
  Selectivity: 4
[4]
  pKb: 6.94
[5]
  pKb: 6.01
[6]
  Selectivity: 9

## COc1cccc(OC)c1OCCNCC1COC(c2ccccc2)(c2ccccc2)O1.O=C(O)C(=O)O (centres undefined)
[1]
  Selectivity: 0.7
[7]
  Kb: 117 nM
[2]
  pKb: 5.89
[3]
  Selectivity: 11
[5]
  pKb: 5.73
[6]
  Selectivity: 16

## COc1cccc(OC)c1OCCNCC1COC(c2ccc3ccccc3c2)O1.O=C(O)C(=O)O (centres undefined)
[1]
  Selectivity: 5
[2]
  pKb: 5.12
[3]
  Selectivity: 33
[4]
  pKb: 6.65
[5]
  pKb: 5.79
[6]
  Selectivity: 7

## COc1cccc(OC)c1OCCNCC1CO[C@@H](c2cccc3ccccc23)O1.O=C(O)C(=O)O (some centres undefined)
[1]
  Selectivity: 0.2
[2]
  pKb: 6.38
[3]
  Selectivity: 5
[4]
  pKb: 7.07
[5]
  pKb: 5.69
[6]
  Selectivity: 24

## O=C(O)C(=O)O.c1ccc(OCCNCC2CO[C@H](c3ccccc3)O2)cc1 (some centres undefined)
[1]
  Selectivity: 0.1
[2]
  pKb: 6.3
[3]
  Selectivity: 6
[4]
  pKb: 7.09
[5]
  pKb: 5.44
[6]
  Selectivity: 45

## COc1cccc(OC)c1OCCNCC1CO[C@H](Cc2ccccc2)O1.O=C(O)C(=O)O (some centres undefined)
[1]
  Selectivity: 0.4
[2]
  pKb: 5.77
[3]
  Selectivity: 0.2
[4]
  pKb: 5.13
[5]
  pKb: 5.36
[6]
  Selectivity: 0.6

## COc1cccc(OC)c1OCCNCC1CO[C@@H](Cc2ccccc2)O1.O=C(O)C(=O)O (some centres undefined)
[1]
  Selectivity: 23
[2]
  pKb: 5.45
[3]
  Selectivity: 5
[4]
  pKb: 6
[5]
  pKb: 6.82
[6]
  Selectivity: 0.2

## COc1cccc(OC)c1OCCNCC1COc2ccccc2O1 (centres undefined)
[9]
  Kb: 0.437 nM
[7]
  Kb: 2.51 nM

## COc1cccc(OC)c1OCCNCC1CO[C@H](C(c2ccccc2)c2ccccc2)O1.O=C(O)C(=O)O (some centres undefined)
[1]
  Selectivity: 12
[2]
  pKb: 5.51
[3]
  Selectivity: 44
[4]
  pKb: 7.15
[5]
  pKb: 5.6
[6]
  Selectivity: 36

## COc1cccc(OC)c1OCCNCC1CO[C@H](c2cccc3ccccc23)O1.O=C(O)C(=O)O (some centres undefined)
[1]
  Selectivity: < 0.04
[2]
  pKb: 6.38
[3]
  Selectivity: 9
[4]
  pKb: 7.32
[5]
  pKb: < 5
[6]
  Selectivity: > 209

## COc1cccc(OC)c1OCCNCC1CO[C@@H](c2ccccc2)O1.O=C(O)C(=O)O (some centres undefined)
[1]
  Selectivity: 1
[2]
  pKb: 6.19
[3]
  Selectivity: 1
[4]
  pKb: 6.18
[5]
  pKb: 6.31
[6]
  Selectivity: 0.7
